Test results: ChEMBL document CHEMBL3826885, “Similarities and differences in affinity and binding modes of tricyclic pyrimido- and pyrazinoxanthines at human and rat adenosine receptors” (Bioorg Med Chem, 2016)
Converted amounts (≈) assume the structure as drawn.

Legend:
[1] = target: T1, Adenosine receptor A2b (Homo sapiens) (UniProt P29275); assay: Displacement of [3H]PSB-603 from recombinant human adenosine receptor A2b expressed in CHO cell membranes at 1 uM
T1 sequence (whole entry): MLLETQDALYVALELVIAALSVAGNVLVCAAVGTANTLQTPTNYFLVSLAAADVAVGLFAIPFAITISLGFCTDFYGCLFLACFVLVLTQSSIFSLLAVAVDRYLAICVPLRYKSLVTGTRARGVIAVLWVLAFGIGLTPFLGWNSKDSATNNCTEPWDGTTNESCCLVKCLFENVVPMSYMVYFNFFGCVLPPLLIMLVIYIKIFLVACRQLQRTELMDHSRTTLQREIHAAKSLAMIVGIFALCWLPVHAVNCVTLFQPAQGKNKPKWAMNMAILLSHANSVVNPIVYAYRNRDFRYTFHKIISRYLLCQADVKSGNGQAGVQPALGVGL
Outline: (§1)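 Membranes came from CHO cells expressing recombinant receptors (human A1, A2A, A2B, A3; rat A2B, A3). Radioligands were [3H]CCPA for A1 and [3H]PSB-11 or [3H]NECA for A3. A single high concentration was screened first, in three experiments for A1/A2A and two for A2B/A3. Full inhibition curves spanning at least 3 log units were run for potent compounds.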

[2] = target: Adenosine receptor A2a (Rattus norvegicus) (UniProt P30543); assay: Displacement of [3H]MSX2 from Adenosine receptor A2a in rat brain striatal membranes at 1 uM; type: cell membranes; conditions: Membrane
Outline: (§2)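 Native rat receptors: A1 in brain cortical membranes with [3H]CCPA, A2A in brain striatal membranes, from frozen unstripped rat brains. Compounds were first screened at a single high concentration in three independent experiments. Active compounds then had full inhibition curves over at least 3 orders of magnitude of concentration.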

Adenosine receptor A2a [3] = target: Adenosine receptor A2a (Rattus norvegicus, UniProt P30543); assay: Displacement of [3H]MSX2 from adenosine receptor A2a in rat brain striatal membranes; type: cell membranes, Membrane; outline: as §2
Adenosine receptor A2b [4] = target: T2, Adenosine receptor A2b (Homo sapiens, UniProt P29275); assay: Displacement of [3H]PSB-603 from recombinant human adenosine receptor A2b expressed in CHO cell membranes
T2 sequence (P29275 whole entry): T1 sequence (whole entry)
Outline: (§3)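 Membranes came from CHO cells expressing recombinant receptors (human A1, A2A, A2B, A3; rat A2B, A3). Radioligands were [3H]CCPA for A1 and [3H]PSB-11 or [3H]NECA for A3. A single high concentration was screened first, in three experiments for A1/A2A and two for A2B/A3.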

Adenosine receptor A2a [5] = target: T3, Adenosine receptor A2a (Homo sapiens, UniProt P29274); assay: Displacement of [3H]MSX2 from recombinant human adenosine receptor A2a expressed in CHO cell membranes; outline: as §1
[6] = target: T4, Adenosine receptor A3 (Rattus norvegicus) (UniProt P28647); assay: Displacement of [3H]NECA from recombinant rat adenosine receptor A3 expressed in CHO cell membranes at 1 uM; outline: as §1
T4 sequence (whole entry): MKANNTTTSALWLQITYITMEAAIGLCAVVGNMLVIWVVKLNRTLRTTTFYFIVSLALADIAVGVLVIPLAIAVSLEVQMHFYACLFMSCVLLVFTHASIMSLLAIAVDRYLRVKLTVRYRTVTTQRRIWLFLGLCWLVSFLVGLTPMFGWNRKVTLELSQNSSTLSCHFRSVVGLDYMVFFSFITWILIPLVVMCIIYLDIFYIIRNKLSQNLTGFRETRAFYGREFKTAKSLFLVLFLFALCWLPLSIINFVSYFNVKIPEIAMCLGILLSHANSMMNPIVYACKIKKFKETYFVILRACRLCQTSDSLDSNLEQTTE

[7] = target: T5, Adenosine receptor A1 (Rattus norvegicus) (UniProt P25099); assay: Displacement of [3H]CCPA from adenosine receptor A1 in rat brain cortical membranes at 1 uM; type: cell membranes; outline: as §2
T5 sequence (whole entry): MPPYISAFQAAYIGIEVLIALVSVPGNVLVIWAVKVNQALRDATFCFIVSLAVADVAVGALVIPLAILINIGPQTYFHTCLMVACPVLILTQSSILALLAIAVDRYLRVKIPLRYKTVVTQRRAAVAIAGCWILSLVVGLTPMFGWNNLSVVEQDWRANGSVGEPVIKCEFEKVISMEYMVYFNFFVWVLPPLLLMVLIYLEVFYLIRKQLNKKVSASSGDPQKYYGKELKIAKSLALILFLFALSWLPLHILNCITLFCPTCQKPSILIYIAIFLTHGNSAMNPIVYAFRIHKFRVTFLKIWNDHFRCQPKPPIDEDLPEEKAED

Adenosine receptor A1 [8] = target: T6, Adenosine receptor A1 (Homo sapiens, UniProt P30542); assay: Displacement of [3H]CCPA from recombinant human adenosine receptor A1 expressed in CHO cell membranes; outline: as §1
T6 sequence (P30542 whole entry): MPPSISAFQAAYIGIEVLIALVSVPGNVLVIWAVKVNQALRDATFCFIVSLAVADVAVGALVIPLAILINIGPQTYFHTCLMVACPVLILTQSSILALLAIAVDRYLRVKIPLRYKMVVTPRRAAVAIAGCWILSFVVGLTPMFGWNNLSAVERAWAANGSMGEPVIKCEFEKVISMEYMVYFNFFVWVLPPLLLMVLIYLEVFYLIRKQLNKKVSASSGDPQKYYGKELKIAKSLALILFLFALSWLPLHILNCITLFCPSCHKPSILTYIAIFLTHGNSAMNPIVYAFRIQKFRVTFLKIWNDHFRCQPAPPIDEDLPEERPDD

[9] = target: T7, Adenosine receptor A1 (Homo sapiens) (UniProt P30542); assay: Displacement of [3H]CCPA from recombinant human adenosine receptor A1 expressed in CHO cell membranes at 1 uM; outline: as §1
T7 sequence (whole entry): T6 sequence (P30542 whole entry)

Adenosine receptor A2a [10] = target: T3, Adenosine receptor A2a; assay: Displacement of [3H]MSX2 from recombinant human adenosine receptor A2a expressed in CHO cell membranes at 1 uM; outline: as §1
[11] = target: T8, Adenosine receptor A2b (Rattus norvegicus) (UniProt P29276); assay: Displacement of [3H]PSB-603 from recombinant rat adenosine receptor A2b expressed in CHO cell membranes at 1 uM; outline: as §1
T8 sequence (whole entry): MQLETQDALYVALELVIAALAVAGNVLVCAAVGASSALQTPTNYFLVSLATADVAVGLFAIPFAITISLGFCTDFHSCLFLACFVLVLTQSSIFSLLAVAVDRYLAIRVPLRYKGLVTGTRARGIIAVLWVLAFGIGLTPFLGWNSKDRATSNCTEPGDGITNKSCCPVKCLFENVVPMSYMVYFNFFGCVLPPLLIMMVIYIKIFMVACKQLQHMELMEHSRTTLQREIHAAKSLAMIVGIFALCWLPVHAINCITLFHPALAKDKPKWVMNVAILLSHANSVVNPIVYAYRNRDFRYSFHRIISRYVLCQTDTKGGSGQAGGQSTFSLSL

Adenosine receptor A1 [12] = target: T9, Adenosine receptor A1 (Rattus norvegicus, UniProt P25099); assay: Displacement of [3H]CCPA from adenosine receptor A1 in rat brain cortical membranes; type: cell membranes
T9 sequence (P25099 whole entry): T5 sequence (whole entry)
Outline: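 Native rat receptors: A1 in brain cortical membranes with [3H]CCPA, A2A in brain striatal membranes, from frozen unstripped rat brains. Compounds were first screened at a single high concentration in three independent experiments.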

[13] = target: T10, Adenosine receptor A3 (Homo sapiens) (UniProt P0DMS8); assay: Displacement of [3H]PSB11 from recombinant human adenosine receptor A3 expressed in CHO cell membranes at 1 uM; outline: as §1
T10 sequence (whole entry): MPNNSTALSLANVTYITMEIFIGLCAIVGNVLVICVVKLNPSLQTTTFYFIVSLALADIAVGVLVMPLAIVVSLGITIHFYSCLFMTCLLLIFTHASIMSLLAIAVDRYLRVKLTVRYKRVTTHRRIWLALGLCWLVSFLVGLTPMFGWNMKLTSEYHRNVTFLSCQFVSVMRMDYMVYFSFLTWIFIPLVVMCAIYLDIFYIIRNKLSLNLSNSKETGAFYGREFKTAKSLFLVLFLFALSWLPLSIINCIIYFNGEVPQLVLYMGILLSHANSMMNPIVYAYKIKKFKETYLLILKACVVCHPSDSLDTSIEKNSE

[14] = Solubility of compound in water at 20 degC by UV-spectroscopic analysis; type: physicochemical
Outline: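 Suspensions were boiled 5 min, left overnight at 20 °C, and filtered. Filtrates were diluted 10-80-fold in MeOH and read by UV in MeOH/H2O (90% v/v). Concentration came from standard curves of seven concentrations from 10^-3 to 10^-1 mg/mL, using linear regression of two neighbouring points and multiplying by the dilution.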

Adenosine receptor A3 [15] = target: T11, Adenosine receptor A3 (Homo sapiens, UniProt P0DMS8); assay: Displacement of [3H]PSB-11 from recombinant human adenosine receptor A3 expressed in CHO cell membranes
T11 sequence (P0DMS8 whole entry): T10 sequence (whole entry)

Adenosine receptor A3 [16] = target: T12, Adenosine receptor A3 (Rattus norvegicus, UniProt P28647); assay: Displacement of [3H]NECA from recombinant rat adenosine receptor A3 expressed in CHO cell membranes; outline: as §3
T12 sequence (P28647 whole entry): T4 sequence (whole entry)

Adenosine receptor A2b [17] = target: T13, Adenosine receptor A2b (Rattus norvegicus, UniProt P29276); assay: Displacement of [3H]PSB-603 from recombinant rat adenosine receptor A2b expressed in CHO cell membranes; outline: as §3
T13 sequence (P29276 whole entry): T8 sequence (whole entry)

Adenosine receptor A2a [18] = target: T3, Adenosine receptor A2a; assay: Antagonist activity at human adenosine receptor A2a expressed in CHO cell membranes assessed as inhibition of NECA-induced cAMP accumulation incubated for 15 mins in presence of [3H]cAMP by liquid scintillation counting; type: functional
Outline: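 Stably transfected CHO cells (human A2A or A2B) grown in DMEM-F12 with 10% FCS at 37 °C, 5% CO2. The cells were seeded at 200,000/well, washed after 24 h and held 2 h in HBSS (pH 7.3) with 1 U/ml adenosine deaminase. Ro20-1724 was added to 40 µM final for 15 min, then NECA dilutions ± one fixed test concentration in 2.5% DMSO, in duplicate.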

[19] = target: T5, Adenosine receptor A1 (Rattus norvegicus); assay: Displacement of [3H]CCPA from adenosine receptor A1 in rat brain cortical membranes at 10 uM; type: cell membranes; conditions: 10 uM; outline: as §2

Adenosine receptor A2a (Rattus norvegicus, UniProt P30543), sequence (P30543 whole entry): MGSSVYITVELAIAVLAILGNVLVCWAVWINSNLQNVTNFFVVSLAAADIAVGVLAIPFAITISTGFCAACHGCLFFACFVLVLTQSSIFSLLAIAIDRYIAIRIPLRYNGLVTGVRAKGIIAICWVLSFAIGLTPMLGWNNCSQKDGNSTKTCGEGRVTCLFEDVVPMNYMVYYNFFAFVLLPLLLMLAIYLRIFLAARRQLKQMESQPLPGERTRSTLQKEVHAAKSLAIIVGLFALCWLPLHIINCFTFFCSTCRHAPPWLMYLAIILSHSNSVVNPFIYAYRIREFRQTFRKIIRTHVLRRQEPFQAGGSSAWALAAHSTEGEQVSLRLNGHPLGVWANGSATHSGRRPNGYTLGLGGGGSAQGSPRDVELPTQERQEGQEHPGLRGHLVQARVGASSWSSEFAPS
Adenosine receptor A2a (Rattus norvegicus), sequence (P30543 whole entry): as above
T3 sequence (P29274 whole entry): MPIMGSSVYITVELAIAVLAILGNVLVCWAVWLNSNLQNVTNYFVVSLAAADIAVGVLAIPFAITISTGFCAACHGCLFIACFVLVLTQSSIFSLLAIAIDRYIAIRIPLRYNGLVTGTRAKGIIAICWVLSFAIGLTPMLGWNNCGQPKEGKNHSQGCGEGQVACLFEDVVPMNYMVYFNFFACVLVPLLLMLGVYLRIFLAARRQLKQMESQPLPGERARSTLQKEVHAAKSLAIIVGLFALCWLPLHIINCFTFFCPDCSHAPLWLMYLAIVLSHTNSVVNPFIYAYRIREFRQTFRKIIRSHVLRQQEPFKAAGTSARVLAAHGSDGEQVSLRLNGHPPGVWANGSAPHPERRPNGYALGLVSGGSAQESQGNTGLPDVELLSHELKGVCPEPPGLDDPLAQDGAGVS

inhibition [1] [%]	inhibition [2] [%]	Ki (Adenosine receptor A2a [3]) [nM]	Ki (Adenosine receptor A2b [4]) [nM]	Ki (Adenosine receptor A2a [5]) [nM]	inhibition [6] [%]	inhibition [7] [%]	Ki (Adenosine receptor A1 [8]) [nM]	inhibition [9] [%]	inhibition (Adenosine receptor A2a [10]) [%]	inhibition [11] [%]	Ki (Adenosine receptor A1 [12]) [nM]	inhibition [13] [%]	solubility [14] [µg/mL]	Ki (Adenosine receptor A3 [15]) [nM]	Ki (Adenosine receptor A3 [16]) [nM]	Ki (Adenosine receptor A2b [17]) [nM]	Kb (Adenosine receptor A2a [18]) [nM]	inhibition [19] [%]	Compound
42	80	271	> 500	2180	19	14	2020	20	30	14	–	–	–	–	–	–	–	–	CCn1c(=O)c2c(nc3n2CCCN3CCc2ccc(O)cc2)n(CC)c1=O
22	51	1790	> 1000	–	–	30	–	–	–	–	567	20	260 (≈ 539 µM)	> 1000	–	–	–	–	CCCn1c(=O)c2c(nc3n2CCCN3c2ccc(OCCN(CC)CC)cc2)n(CCC)c1=O
34	49	989	> 1000	666	20	69	658	41	68	15	72	48	–	–	> 1000	> 1000	–	–	CCCCn1c(=O)c2c(nc3n2CCCN3c2ccc(OCCN3CCCC3)cc2)n(CCCC)c1=O
–	–	–	–	–	–	–	–	–	–	–	–	–	–	–	–	–	2220	–	Cn1c(=O)c2c(nc3n2CCCN3CCc2ccc(O)cc2)n(C)c1=O
6	49	1460	> 1000	1010	16	55	1190	30	54	6	137	44	–	> 1000	> 1000	> 1000	–	–	CCCCn1c(=O)c2c(nc3n2CCCN3c2ccc(OCCN(CC)CC)cc2)n(CCCC)c1=O
19	–	7850	> 1000	–	–	–	–	–	–	–	> 10000	0	–	> 1000	–	–	–	42	CCN(CC)CCOc1ccc(CCN2CCn3c(nc4c3c(=O)n(C)c(=O)n4C)C2)cc1
